# Only some compounds are listed: those with a hit (about 4.6% of all), similar ones and a draw of the others.
# MDM2 E3 inh: inhibitors of human Mdm2 E3 ubiquitin ligase; Q00987; cell-based MDM2 ubiquitination luciferase reporter, 2 h; 0 = plate control, 100 = twice control, blank-subtracted; signal enhancement, % at 5 µM; actives 0.11% (n = 210,000); AID 1230;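 active = signal enhancement of 30% or more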;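 also: luminescence tracks abundance of the self-degrading MDM2-luciferase fusion protein; higher signal means inhibition of MDM2 E3 ligase activity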
# Target sequence (Q00987 whole entry, looked up, the tested form may be a part): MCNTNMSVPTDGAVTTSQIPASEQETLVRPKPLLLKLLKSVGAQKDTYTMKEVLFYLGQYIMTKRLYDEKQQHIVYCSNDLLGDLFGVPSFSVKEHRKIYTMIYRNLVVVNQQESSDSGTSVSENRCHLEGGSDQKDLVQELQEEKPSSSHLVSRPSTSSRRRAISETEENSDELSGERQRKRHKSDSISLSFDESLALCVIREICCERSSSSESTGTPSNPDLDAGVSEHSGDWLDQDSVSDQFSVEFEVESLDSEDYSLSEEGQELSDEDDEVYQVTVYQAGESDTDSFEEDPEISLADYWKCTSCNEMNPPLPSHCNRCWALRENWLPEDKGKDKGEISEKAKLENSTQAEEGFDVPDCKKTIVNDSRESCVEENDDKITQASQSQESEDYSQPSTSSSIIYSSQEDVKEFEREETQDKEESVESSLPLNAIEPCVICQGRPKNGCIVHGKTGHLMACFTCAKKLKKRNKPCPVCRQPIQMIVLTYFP
#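 System: stable MDM2–luciferase fusion reporter cells / Input: 2000 cells seeded into each well / Schedule: 4 h settle plus 2 h compound, 37 °C / Compound: single-point 5 µM / Buffer or medium: cells held in DMEM / Benchmarks: control and blank well means / Evaluation: percent signal gain over controls, blank-subtracted / Measured by: luciferase luminescence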
# Wee1 degr inh: inhibitors of human Wee1 degradation; P30291; HeLa Luc-Wee1K328M stability, luciferase luminescence; 100% = proteasome inhibitor MG132 effect; reporter increase, % at 5 µM; actives 1.2% (n = 220,000);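 active = activation above the mean of all tested compounds plus 3 SD, set per screening run, cut at about 8.8% in these data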;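 also: cells exposed to compound for 20 h before luminescence read; 0% = DMSO alone and 100% = MG132 at 30 µM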
# APP 5'UTR act: activates APP 5'UTR luciferase reporter | SH-SY5Y APP 5'UTR luciferase reporter, luminescence; zero percent = DMSO vehicle wells | activation, % at 2 µM | actives 1% (n = 190,000) | AID 1276;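 active = activation above a set limit, based on mean plus 3 SD of controls, cut at about 140% in these data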
# NF-kB expr up: raises NF-kB expression in human neuronal cells; NF-kB reporter expression; stronger effect = higher value; fold change at 12.5 µM; actives 1.6% (n = 190,000); AID 1239; in the data active = fold change above about 3.3
# STAT1 activator: increases IFN-gamma driven STAT1 reporter signal; NIH 3T3 STAT1-luciferase reporter, luminescence; 100% = IFN-gamma alone, no compound; activation (% of control), % at 5.5 µM; actives 2.6% (n = 200,000);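 active = activation above the screen-wide mean activation plus 3 SD, cut at about 130% in these data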;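 also: raw ratio to IFN-gamma control signal so 100% means no change and 0% no light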
# p97 ATPase inh: inhibitors of human p97 ATPase; AID 1481; P55072; inhibition, % at 8 µM; recombinant p97 ATPase, Kinase-Glo ATP luminescence, 3 h; actives 0.42% (n = 220,000); in the data active = inhibition above about 15%;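 also: 0% = DMSO vehicle and 100% = wells lacking enzyme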
# Active calls of the source: *; / = no result given.
SMILES,MDM2 E3 inh,Wee1 degr inh,APP 5'UTR act,NF-kB expr up,STAT1 activator,p97 ATPase inh
c1ccc(CCc2nc(-c3ccccc3)no2)cc1,0,-3,18,1.8,134*,10
COc1ccc(/C=C/C(=O)c2ccccc2O)cc1,/,4,62,5*,113,-1
CCOC(=O)C(C)N1C(=O)S/C(=C/c2cc(C)n(-c3ccccn3)c2C)C1=O (stereo not drawn),1,3,140*,1.8,126,-5
CC1=NN(c2ccccc2)C(=O)/C1=C/c1c(O)n(-c2ccc(F)c(Cl)c2)[nH]c1=O,-16,0,15,1.8,142*,5
CC1CC1c1ccc(/C=C(\C#N)C(=O)Nc2ccc(Cl)cc2)o1 (stereo not drawn),8,3,116,1.1,141*,4
COC(=O)c1ccc(N2C(=O)c3ccc(OC)c(OC)c3C2=O)cc1,/,4,9,/,100,2
N/C(=N\OC(=O)c1cccnc1)c1ccc(Cl)cc1Cl,-7,0,24,1.1,128,2
CC(=O)Oc1ccc(C)cc1-n1nc2ccccc2n1,-34,1,104,3.5*,115,0
O=C(c1ccc2c(c1)OCCCO2)c1cccs1,-31,4,140*,4*,127,6
CCCNC(=O)c1oc2ccc3c(c2c1C)C(=O)CC(C)(C)O3,-17,1,190*,5.1*,145*,1
O=C1CCCc2nc3c(cc21)C(O)Oc1ccccc1-3 (stereo not drawn),-2,6,10,/,105,11
O=C(NC1CCCCCC1)c1c2c(nc3ccccc13)CCN(Cc1ccccc1)C2,-15,0,13,0.33,96,0
CC(C)n1c(NCc2cccs2)nc2ccccc21,-31,8.8*,-6,1.5,101,7
O=C(Nc1ccc(NC(=O)C2CC2)nc1)c1cccs1,-7,-2,31,1.2,117,2
CCOC(=O)Nc1sc2c(c1C#N)CCC(C)C2 (stereo not drawn),0,0,92,3.9*,132*,0
Cc1ccc(-n2nnc(-c3cnc4ccccc4c3)n2)cc1,/,3,194*,4.5*,106,3
O=C(COC(=O)[C@H](Cc1ccccc1)NC(=O)c1ccco1)NC(c1ccccc1)c1ccccc1,-12,5,21,0.97,96,-5
Cc1cc(C)nc(SCc2cnc(C)nc2N)n1,-12,0,2,1.1,105,5
CC(C)CNC(=O)c1cccc(NC(=O)C(C)C)c1,-9,-1,12,1.1,106,2
COc1ccc(N2CCN(C(=O)c3ccc(NS(=O)(=O)c4cccs4)cc3)CC2)cc1,-13,9.0*,0,1.2,93,-7
Cc1cc2c(C)nc(-c3ccccc3)nc2o1,1,6,30,1.9,130*,-1
C/C(=N/NC(=O)CNC(=O)Cc1ccccc1)c1ccc(Cl)cc1,-13,-1,/,/,/,-7
O=C(Nc1ccc(-c2noc(CCc3ccccc3)n2)cc1)c1ccco1,-46,-1,173*,3.9*,136*,-7
CCCCCCCCCCn1c2c(c(=N)c3c1CCC3)CCC2,-11,-2,-23,2.6,77,-4
Cc1ccc(S(=O)(=O)c2c(N)n(CCCO)c3nc4ccccc4nc23)cc1,2,-1,28,0.94,103,-1
SMILES,MDM2 E3 inh,Wee1 degr inh,APP 5'UTR act,NF-kB expr up,STAT1 activator,p97 ATPase inh
Cc1onc(-c2ccc(Cl)cc2)c1-c1ccnc(SCC(=O)Nc2ccc(C(C)C)cc2)n1,-21,-2,/,/,/,-12
CC(=O)Nc1ccc(S(=O)(=O)Nc2nc3ccccc3s2)cc1,-4,1,16,1.1,98,-2
CCOc1ccc2c(c1)S/C(=C\c1cccs1)C(=O)N2,/,9.0*,/,/,/,-3
CC(C)CC(=O)NCCCCc1ccccc1,-15,0,22,1.2,102,-2
CN(c1ccc([N+](=O)[O-])cc1C(N)=O)C1CCCCC1,-5,-1,-6,1.4,101,0
CCCN1Cc2cccc(C(=O)NCc3ccc(C)cc3)c2C1=O,-5,9.3*,-8,0.95,92,0
COc1ccc(CC(=O)OCC(=O)Nc2ccc3c(c2)OCO3)cc1,-90,4,13,0.97,108,-3
COc1ccccc1CNC(=O)CSc1ccsc1[N+](=O)[O-],-13,9.2*,60,2.5,137*,4
CCOC(=O)Cc1c(C)nc(Cc2ccc(OC(C)C)cc2)[nH]c1=O,-6,0,11,0.97,105,-2
COc1cccc2cc(C(C)=O)c(=O)oc12,-6,-2,-4,1.2,95,2
COc1cccc(NC(=S)N(Cc2ccc(Cl)cc2)Cc2ccc(C(=O)O)cc2)c1,-11,1,3,1.1,100,0
COc1cc(OC)c(OC)cc1CNCCSc1nnnn1C,1,-2,9,1,106,4
O=C(C/C=N\OCc1ccc([N+](=O)[O-])cc1)Nc1ccc(Br)cc1,-14,-3,-4,1.8,98,-3
CCc1nnc(NC(=O)c2csc3c2CCC(C)C3)s1 (stereo not drawn),-7,-1,145*,1.1,97,4
Cc1cccc(NC(=O)c2ccc3c(Cl)c4c(nc3c2)CCCC4)n1,-43,-2,160*,0.77,145*,7
Cc1ccccc1-n1ncc(C(C)NC(=O)c2ccco2)c1C (stereo not drawn),1,0,5,1.4,108,-1
CCOC(=O)c1cnn(-c2ccccc2)c1NC(=O)CN1CCCCC1,-6,1,/,/,/,6
C/C(=N/NC(=O)CNc1ccc(Cl)cc1C)c1ccc(C)cc1,-4,5,-8,1.6,98,2
CC1(C)OC(C)(C)/C(=C/Nc2ccc(O)cc2)C1=O,/,9.9*,1,2,100,8
CN(C)CCNC(=O)c1ccc(Sc2ccc(Br)cc2)c([N+](=O)[O-])c1,-6,0,-19,1,97,-6
CCOc1cc(C(=O)Nn2cnnc2)cc(OCC)c1OCC,-4,8.9*,33,0.99,95,3
Cc1ccc(C(=O)/C=C2\NCCNC2=O)cc1,-6,2,109,5*,131*,-2
O=C(/C=C/Nc1ccc(F)cc1F)c1cccs1,-73,1,107,3.8*,99,2
Cc1cc(NCc2ccccn2)n2ncc(-c3ccccc3)c2n1,-17,5,/,/,/,0
CCn1c(COc2cccc3ccccc23)nnc1SCC(=O)OC1CCCCC1,-15,-4,-15,1.1,100,-5
Cc1cc(C)cc(Oc2ccc(NC(=O)C3CC=CCC3C(=O)O)cc2)c1 (stereo not drawn),7,4,5,1.2,97,0

# Screens from PubChem.
